Assay results reported in article PMC10613959 (Toxicological Sciences, 2023).
Read-outs that look alike come from different tables or passages of the source.

Key:
[1] = Blood partitioning assay for Rbp; type: in vitro ADME; details: both, human
Procedure, shortened: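 Fresh pooled mixed-gender human whole blood (lithium heparin) and reference plasma centrifuged from the same blood were each incubated with 5 µM test compound at 37°C, n = 3. Reactions were stopped at 0 and 60 min. Rbp was derived by LC-MS/MS from test compound concentration in control plasma versus whole-blood supernatant. Chlorthalidone 5 µM served as positive control.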

[2] = Skin absorption parameters; parameters: species or system human; details: Fitted; for Vehicle/water partition coefficient: vehicle/formulation specific
Procedure, shortened: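 A skin model in GastroPlus TCAT started from in silico predicted values for the vehicle, stratum corneum, epidermis and dermis. Its diffusivities and partition coefficients were fitted to skin penetration data: receptor-fluid time course where available, plus skin wash and layer distribution. Parameters were adjusted to minimise model–data difference and then used in the human dermal model. Vehicle/water partitioning is formulation-specific.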

[3] = PBK population simulation of plasma concentrations; parameters: species or system human
Procedure, shortened: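 GastroPlus population simulations reproduced the clinical designs. Lotion or non-aerosol spray, 2 mg/cm2 over 75% body surface, once at 0 h on day 1 and 4 times daily at 2-h intervals on days 2–4 (mixed multiple-dose profile). Alternatively, a 4% formulation over 90% body surface, about 22 mg/kg bw, in 3 male and 3 female subjects. Simulated-mean/observed-mean ratios for Cmax and AUC0−t; 10th–90th percentiles generated.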

[4] = Metabolic stability in primary human hepatocytes in suspension; type: in vitro ADME; details: human, cryopreserved human hepatocytes in suspension (5 donor pool)
Procedure, shortened: (§1)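 Cryopreserved human hepatocytes (5-donor pool, 0.8 × 10^6 cells/ml) in Williams E medium (25 mM HEPES, 2 mM L-glutamine) were incubated with test compound at 0.1, 1 and 10 µM, 37°C, n = 3. Sampled at 0, 15, 60, 90, 180 and 240 min; solvent ≤0.5% DMSO or 1% ACN. Heat-inactivated hepatocytes were the negative control. Parent loss was measured by LC-MS. CLint = −k·V (k, slope of log concentration vs time; V, incubation volume/cell number).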

human hepatocytes = experiment: as above; type: in vitro ADME; details: human suspension hepatocytes; compared with Naloxone
Procedure, shortened: as §1

[5] = Ex vivo skin penetration study of radiolabeled OMC; type: in vitro ADME; details: human skin; for Dermal delivery (Epidermis + Dermis + Receptor fluid), 14C-OMC / Dermis, distribution of 14C-OMC / Epidermis, distribution of 14C-OMC / Receptor fluid, distribution of 14C-OMC / Skin excess, distribution of 14C-OMC / Total recovery, 14C-OMC / Total strips (1–20), distribution of 14C-OMC: mean
Procedure, shortened: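 Dermatomed skin, 350–450 µm, in flow-through diffusion cells (1 cm2 area), unoccluded, surface at 32°C ± 1°C. Receptor fluid (5% w/w BSA, 0.9% NaCl) flowed at 1.5 ml/h and was collected hourly. Runs ended at 30 min, 1, 2, 4, 8 h (n = 5) or 24 h (n = 12). Up to 20 tape strips; epidermis heat-separated from dermis; compartments counted by scintillation. Dermal delivery = epidermis + dermis + receptor fluid.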

[6] = human plasma, topical sunscreen, ref Matta et al., 2020, cited from earlier work
[7] = Scaling of in vitro CLint to in vivo CLint and CLliver; parameters: species or system human; details: scaled from the mean in vitro CLint
Procedure, shortened: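 Mean in vitro hepatocyte CLint was scaled to in vivo CLint (l/h) using a scaling factor: million cells per gram of liver × grams of liver weight. In vivo CLint was then converted to hepatic clearance with two variations of the well-stirred liver model.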

Cross filtration = type: in vitro ADME; details: both, human, pooled human plasma
Procedure, shortened: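 Modified cross-ultrafiltration: 10 µM test compound in pooled mixed-gender human plasma, 60 min at 37°C, n = 3, then ultrafiltered beside blank plasma. Each retentate was mixed into the partner filtrate and the regenerated samples analysed by LC-MS/MS. Warfarin 10 µM was positive control. Stability was checked at 60 min against non-incubated control. Recovery-corrected mean PPB from filtrate; Fup = 100 − PPB.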

[8] = human skin, cited from earlier work
[9] = ref Shand, 1976; cited from earlier work
[10] = target dose 300 µg/cm^2, ref SCCS, 2021

CCCCC(CC)COC(=O)C=Cc1ccc(OC)cc1 (stereo not shown) [OMC, octyl methoxycinnamate]
blood plasma ratio at 60 min, 5 µM [1]: 0.73 | Dermis diffusivity [2]: 1.0E−07 cm^2/s | Dermis/water partition coefficient [2]: 7.0E−01 | Epidermis diffusivity [2]: 3.0E−08 cm^2/s | Epidermis/water partition coefficient [2]: 2.0E+01 | Stratum corneum diffusivity [2]: 2.0E−10 cm^2/s | Stratum corneum/water partition coefficient [2]: 4.5E+02 | Vehicle diffusivity [2]: 7.0E−12 cm^2/s | Vehicle/water partition coefficient [2]: 1.5E+05 | AUC0 − t Fold Difference (Simulated Mean/Observed Mean) ([3]; Day 1): 1.5 | Cmax Fold Difference (Simulated Mean/Observed Mean) ([3]; Day 1): 1.5 | AUC0 − t Fold Difference (Simulated Mean/Observed Mean) ([3]; Day 4): 2.7 | Cmax Fold Difference (Simulated Mean/Observed Mean) ([3]; Day 4): 1.3 | hepatocyte CLint [4]: 43.3 µL/min/1e6 cells | hepatocyte CLint at 10 µM [4]: 43.3 µL/min/1e6 cells | depletion in suspension hepatocytes (human hepatocytes): medium to fast depletion | dermal delivered fraction of the applied dose ([5]; all the conditions (30 min to 24 h), target dose 200 µg/cm^2): less than 0.5% | Dermal delivery (Epidermis + Dermis + Receptor fluid), 14C-OMC ([5]; terminated at 30 min): 0.10% | Dermis, distribution of 14C-OMC ([5]; terminated at 30 min): 0.004% | Epidermis, distribution of 14C-OMC ([5]; terminated at 30 min): 0.07% | Receptor fluid, distribution of 14C-OMC ([5]; terminated at 30 min): 0.02% | Skin excess, distribution of 14C-OMC ([5]; terminated at 30 min): 91.04% | Total recovery, 14C-OMC ([5]; terminated at 30 min): 91.65% | Total strips (1–20), distribution of 14C-OMC ([5]; terminated at 30 min): 0.51% | Dermal delivery (Epidermis + Dermis + Receptor fluid), 14C-OMC ([5]; terminated at 1 h): 0.06% | Dermis, distribution of 14C-OMC ([5]; terminated at 1 h): 0.01% | Epidermis, distribution of 14C-OMC ([5]; terminated at 1 h): 0.04% | Receptor fluid, distribution of 14C-OMC ([5]; terminated at 1 h): 0.003% | Skin excess, distribution of 14C-OMC ([5]; terminated at 1 h): 112.02% | Total recovery, 14C-OMC ([5]; terminated at 1 h): 112.38% | Total strips (1–20), distribution of 14C-OMC ([5]; terminated at 1 h): 0.30% | Dermal delivery (Epidermis + Dermis + Receptor fluid), 14C-OMC ([5]; terminated at 2 h): 0.11% | Dermis, distribution of 14C-OMC ([5]; terminated at 2 h): 0.005% | Epidermis, distribution of 14C-OMC ([5]; terminated at 2 h): 0.06% | Receptor fluid, distribution of 14C-OMC ([5]; terminated at 2 h): 0.04% | Skin excess, distribution of 14C-OMC ([5]; terminated at 2 h): 89.22% | Total recovery, 14C-OMC ([5]; terminated at 2 h): 90.06% | Total strips (1–20), distribution of 14C-OMC ([5]; terminated at 2 h): 0.73% | Dermal delivery (Epidermis + Dermis + Receptor fluid), 14C-OMC ([5]; terminated at 4 h): 0.12% | Dermis, distribution of 14C-OMC ([5]; terminated at 4 h): 0.01% | Epidermis, distribution of 14C-OMC ([5]; terminated at 4 h): 0.05% | Receptor fluid, distribution of 14C-OMC ([5]; terminated at 4 h): 0.06% | Skin excess, distribution of 14C-OMC ([5]; terminated at 4 h): 100.26% | Total recovery, 14C-OMC ([5]; terminated at 4 h): 100.75% | Total strips (1–20), distribution of 14C-OMC ([5]; terminated at 4 h): 0.37% | Dermal delivery (Epidermis + Dermis + Receptor fluid), 14C-OMC ([5]; terminated at 8 h): 0.20% | Dermis, distribution of 14C-OMC ([5]; terminated at 8 h): 0.01% | Epidermis, distribution of 14C-OMC ([5]; terminated at 8 h): 0.10% | Receptor fluid, distribution of 14C-OMC ([5]; terminated at 8 h): 0.09% | Skin excess, distribution of 14C-OMC ([5]; terminated at 8 h): 113.76% | Total recovery, 14C-OMC ([5]; terminated at 8 h): 114.46% | Total strips (1–20), distribution of 14C-OMC ([5]; terminated at 8 h): 0.50% | Dermal delivery (Epidermis + Dermis + Receptor fluid), 14C-OMC ([5]; terminated at 24 h): 0.28% | Dermis, distribution of 14C-OMC ([5]; terminated at 24 h): 0.02% | Epidermis, distribution of 14C-OMC ([5]; terminated at 24 h): 0.21% | Receptor fluid, distribution of 14C-OMC ([5]; terminated at 24 h): 0.06% | Skin excess, distribution of 14C-OMC ([5]; terminated at 24 h): 100.26% | Total recovery, 14C-OMC ([5]; terminated at 24 h): 100.96% | Total strips (1–20), distribution of 14C-OMC ([5]; terminated at 24 h): 0.41% | Observed AUC0 − t, Geometric mean ([6]; Day 1): 21.6 ng·h/mL | Observed AUC0 − t, Range ([6]; Day 1): 2.7 to 57.7 ng·h/mL | Observed Cmax, Range ([6]; Day 1): 0.6 to 5 ng/mL | Observed AUC0 − t, Geometric mean ([6]; Day 4): 103.4 ng·h/mL | Observed AUC0 − t, Range ([6]; Day 4): 45.1 to 213.5 ng·h/mL | Observed Cmax, Range ([6]; Day 4): 2.6 to 30.6 ng/mL | In vivo CLint scaled [7]: 312.0 l/h/kg liver | fraction unbound at 60 min, 10 µM (Cross filtration): 0.0004

CCCCC(CC)COC(=O)C(C#N)=C(c1ccccc1)c1ccccc1 (stereo not shown) [Octocrylene, octocrylene]
Dermal delivery (Epidermis + dermis + receptor fluid), 14C-octocrylene ([8]; 24 h, mean, ref SCCS (2021)): 0.15% | Dermis, distribution of 14C-octocrylene ([8]; 24 h, mean, ref SCCS (2021)): 0.012% | Epidermis, distribution of 14C-octocrylene ([8]; 24 h, mean, ref SCCS (2021)): 0.14% | Receptor fluid, distribution of 14C-octocrylene ([8]; 24 h, mean, ref SCCS (2021)): 0.0001% | Skin excess, distribution of 14C-octocrylene ([8]; 24 h, mean, ref SCCS (2021)): 97.96% | Total recovery, 14C-octocrylene ([8]; 24 h, mean, ref SCCS (2021)): 98.8% | Total strips (1–20), distribution of 14C-octocrylene ([8]; 24 h, mean, ref SCCS (2021)): 0.69% | absorbed dose into receptor fluid [8, 10]: negligible | dermal delivered fraction of the applied dose [8, 10]: less than 0.4% | blood plasma ratio at 60 min, 5 µM [1]: 0.73 | Dermis diffusivity [2]: 6.0E−08 cm^2/s | Dermis/water partition coefficient [2]: 7.0E−01 | Epidermis diffusivity [2]: 2.0E−08 cm^2/s | Epidermis/water partition coefficient [2]: 6.0E+02 | Stratum corneum diffusivity [2]: 2.0E−11 cm^2/s | Stratum corneum/water partition coefficient [2]: 2.0E+03 | Vehicle diffusivity [2]: 6.2E−09 cm^2/s | Vehicle/water partition coefficient [2]: 4.0E+05 | AUC0 − t Fold Difference (Simulated Mean/Observed Mean) ([3]; Day 1): 1.4 | Cmax Fold Difference (Simulated Mean/Observed Mean) ([3]; Day 1): 1.2 | AUC0 − t Fold Difference (Simulated Mean/Observed Mean) ([3]; Day 4): 1.4 | Cmax Fold Difference (Simulated Mean/Observed Mean) ([3]; Day 4): 0.6 | hepatocyte CLint [4]: 16.9 µL/min/1e6 cells | hepatocyte CLint at 0.1 µM [4]: 27.8 µL/min/1e6 cells | hepatocyte CLint at 1 µM [4]: 15.2 µL/min/1e6 cells | hepatocyte CLint at 10 µM [4]: 7.6 µL/min/1e6 cells | depletion in suspension hepatocytes (human hepatocytes): medium to fast depletion | Observed AUC0 − t, Geometric mean ([6]; Day 1): 20.0 ng·h/mL | Observed AUC0 − t, Range ([6]; Day 1): 6.4 to 38.1 ng·h/mL | Observed Cmax, Range ([6]; Day 1): 0.5 to 3.6 ng/mL | Observed AUC0 − t, Geometric mean ([6]; Day 4): 94.7 ng·h/mL | Observed AUC0 − t, Range ([6]; Day 4): 41.4 to 210.0 ng·h/mL | Observed Cmax, Range ([6]; Day 4): 2.6 to 38.7 ng/mL | In vivo CLint scaled [7]: 121.7 l/h/kg liver | fraction unbound at 60 min, 10 µM (Cross filtration): 0.0014

CC(C)NCC(O)COc1cccc2ccccc12 (stereo not shown) [propranolol]
bound to plasma [9]: 90%–95
